Test results published in ChEMBL document CHEMBL1275585, “Combined antibacterial and anti-inflammatory activity of a cationic disubstituted dexamethasone-spermine conjugate” (Antimicrob Agents Chemother, 2010).
Converted amounts (≈) assume the structure as drawn. The source made the active and inactive calls. No cut-off for these calls is given here.

Columns and labels:
Staphylococcus aureus [1] = assay: Antibacterial activity against macrolide-lincosamide-streptogramin B-negative, beta-lactamase-positive, methicillin-susceptible Staphylococcus aureus ATCC 29213; format: functional
Staphylococcus aureus [2] = assay: Antibacterial activity against macrolide-lincosamide-streptogramin B-positive, beta-lactamase-positive, methicillin-resistant Staphylococcus aureus isolate 6; format: functional
Summary of the method: (§1)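 MIC by broth dilution in Mueller-Hinton broth, inoculum 8 × 10^5 CFU/ml. Strains were typed for beta-lactamase with cefinase, for methicillin susceptibility by Etest, and for macrolide-lincosamide-streptogramin B by disc diffusion on MHA at 0.5 McFarland.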

Staphylococcus aureus [3] = assay: Antibacterial activity against macrolide-lincosamide-streptogramin B-negative, beta-lactamase-positive, methicillin-susceptible Staphylococcus aureus isolate 3; format: functional
Staphylococcus aureus [4] = assay: Antibacterial activity against macrolide-lincosamide-streptogramin B-negative, beta-lactamase-positive, methicillin-susceptible Staphylococcus aureus isolate 4; format: functional
Staphylococcus aureus [5] = assay: Antibacterial activity against macrolide-lincosamide-streptogramin B-negative, beta-lactamase-positive, methicillin-susceptible Staphylococcus aureus isolate 5; format: functional
Staphylococcus aureus [6] = assay: Antibacterial activity against macrolide-lincosamide-streptogramin B-positive, beta-lactamase-positive, methicillin-resistant Staphylococcus aureus ATCC 43300; format: functional; summary of the method: as §1
Staphylococcus aureus [7] = assay: Antibacterial activity against macrolide-lincosamide-streptogramin B-negative, beta-lactamase-positive, methicillin-susceptible Staphylococcus aureus ATCC 29213 in presence of clavulanic acid; format: functional
Summary of the method: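 Amoxicillin/clavulanic acid MIC against S. aureus measured alone and together with sublethal D2S concentrations.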

[8] = Cytotoxicity against human neutrophil assessed as effect on cell viability up to 20 uM after 12 hrs by microscopy; format: cell-based
Summary of the method: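 Freshly isolated human blood neutrophils incubated with D2S up to 20 µM for 12 h. Viability scored by manual trypan blue exclusion.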

Pseudomonas aeruginosa = assay: Bactericidal activity against kanamycin-resistant Pseudomonas aeruginosa PAO1 up to 50 uM after 1 hr by time-kill assay

NCC[C@H](O)C(=O)N[C@@H]1C[C@H](N)[C@@H](O[C@H]2O[C@H](CN)[C@@H](O)[C@H](O)[C@H]2O)[C@H](O)[C@H]1O[C@H]1O[C@H](CO)[C@@H](O)[C@H](N)[C@H]1O [AMIKACIN]
MIC (Staphylococcus aureus [1]): 1.6 µg/mL (≈ 2.73 µM) | MIC (Staphylococcus aureus [2]): 25 µg/mL (≈ 42.7 µM) | MIC (Staphylococcus aureus [3]): 1.6 µg/mL (≈ 2.73 µM) | MIC (Staphylococcus aureus [4]): 3.2 µg/mL (≈ 5.46 µM) | MIC (Staphylococcus aureus [5]): 1.6 µg/mL (≈ 2.73 µM) | MIC (Staphylococcus aureus [6]): 25 µg/mL (≈ 42.7 µM)

CC1(C)S[C@@H]2[C@H](NC(=O)[C@H](N)c3ccc(O)cc3)C(=O)N2[C@H]1C(=O)O [AMOXICILLIN]
MIC (Staphylococcus aureus [7]): 0.4 µg/mL | MIC (Staphylococcus aureus [2]): 12.5 µg/mL (≈ 34.2 µM) | MIC (Staphylococcus aureus [3]): 0.2 µg/mL (≈ 0.547 µM) | MIC (Staphylococcus aureus [4]): 1.6 µg/mL (≈ 4.38 µM) | MIC (Staphylococcus aureus [5]): 3.2 µg/mL (≈ 8.76 µM) | MIC (Staphylococcus aureus [6]): 12.5 µg/mL (≈ 34.2 µM)

C[C@@H]1C[C@H]2[C@@H]3CCC4=CC(=O)C=C[C@]4(C)[C@@]3(F)[C@@H](O)C[C@]2(C)[C@@]1(O)C(=O)CO [DEXAMETHASONE]
Activity [8]: Non-toxic | Activity (Pseudomonas aeruginosa): inactive

CC[C@H]1OC(=O)[C@H](C)[C@@H](O[C@H]2C[C@@](C)(OC)[C@@H](O)[C@H](C)O2)[C@H](C)[C@@H](O[C@@H]2O[C@H](C)C[C@H](N(C)C)[C@H]2O)[C@](C)(O)C[C@@H](C)C(=O)[C@H](C)[C@@H](O)[C@]1(C)O [ERYTHROMYCIN]
MIC (Staphylococcus aureus [1]): 0.4 µg/mL (≈ 0.545 µM) | MIC (Staphylococcus aureus [2]): 400 µg/mL (≈ 545 µM) | MIC (Staphylococcus aureus [3]): 0.2 µg/mL (≈ 0.273 µM) | MIC (Staphylococcus aureus [4]): 0.4 µg/mL (≈ 0.545 µM) | MIC (Staphylococcus aureus [5]): 0.2 µg/mL (≈ 0.273 µM) | MIC (Staphylococcus aureus [6]): 400 µg/mL (≈ 545 µM)

CN(C)[C@@H]1C(O)=C(C(N)=O)C(=O)[C@@]2(O)C(O)=C3C(=O)c4c(O)cccc4[C@@](C)(O)[C@H]3C[C@@H]12 [TETRACYCLINE]
MIC (Staphylococcus aureus [1]): 1.25 µg/mL (≈ 2.81 µM) | MIC (Staphylococcus aureus [2]): 20 µg/mL (≈ 45 µM) | MIC (Staphylococcus aureus [3]): 1.25 µg/mL (≈ 2.81 µM) | MIC (Staphylococcus aureus [4]): 1.25 µg/mL (≈ 2.81 µM) | MIC (Staphylococcus aureus [5]): 40 µg/mL (≈ 90 µM) | MIC (Staphylococcus aureus [6]): 0.625 µg/mL (≈ 1.41 µM)
